ChEMBL document CHEMBL5357070, “Nicotinamide Phosphoribosyltransferase Positive Allosteric Modulators Attenuate Neuronal Oxidative Stress” (ACS Med Chem Lett, 2024)
Activity calls are given as the source filed them. The calls are words filed in the database; no cut-off is given here.

How the values were obtained:
[1] = target: T1, Nicotinamide phosphoribosyltransferase (Homo sapiens, UniProt P43490); experiment: Positive allosteric modulator activity at human C-terminal his 6 tagged NAMPT using NAM and PRPP as substrate by coupled enzymatic analysis
Target sequence in this assay (P43490 whole entry): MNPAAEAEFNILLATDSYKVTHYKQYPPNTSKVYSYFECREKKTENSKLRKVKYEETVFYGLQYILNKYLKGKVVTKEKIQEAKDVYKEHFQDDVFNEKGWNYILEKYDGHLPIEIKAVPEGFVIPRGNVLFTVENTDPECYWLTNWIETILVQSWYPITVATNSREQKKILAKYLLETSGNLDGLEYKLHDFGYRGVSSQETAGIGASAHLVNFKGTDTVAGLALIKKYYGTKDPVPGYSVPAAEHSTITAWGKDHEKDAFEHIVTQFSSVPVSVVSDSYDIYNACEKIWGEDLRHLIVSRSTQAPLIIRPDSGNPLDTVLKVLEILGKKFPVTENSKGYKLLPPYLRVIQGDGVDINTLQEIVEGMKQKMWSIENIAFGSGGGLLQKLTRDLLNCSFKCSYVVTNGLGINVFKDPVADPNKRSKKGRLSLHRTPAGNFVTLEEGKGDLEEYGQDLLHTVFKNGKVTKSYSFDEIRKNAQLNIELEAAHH

HT-22 [2] = experiment: Inhibition of oxidative stress in HT-22 cells assessed as fold reduction in […] induced ROS level at 2.5 uM measured after 18 to 24 hrs by MitoSOX red dye based flow cytometry analysis; assay type: functional, Mus musculus; conditions: time 18-24 hrs
Procedure, shortened: (§1)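 HT22 mouse hippocampal neuronal cells (passage 12-50) grown in DMEM with 10% FBS, seeded at 3,000-5,000 cells/well on poly D-lysine-coated wells and left overnight. Cells were pretreated with compound in matched DMSO/PBS vehicle for 18-24 h, then stressed with recombinant mouse TNFα for a further 18-24 h. Staining in PBS used 1 μM calcein-AM, 5 μM MitoSOX and 10 μg/mL Hoechst for 30-45 min. Mitochondrial ROS was read as MitoSOX mean intensity on a Celigo imaging cytometer and given as fold-change over vehicle. Each run had ≥3 intraplate replicates, and the assay was repeated in ≥3 separate experiments.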

[3] = target: T1, Nicotinamide phosphoribosyltransferase; experiment: Positive allosteric modulator activity at C-terminal his 6 tagged NAMPT in human THP-1 cells assessed as increase in NAD+ level at 30 uM incubated for 24 hrs by NAD-glo assay relative to control; assay type: cell-based
Procedure, shortened: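 THP-1 cells in RPMI 1640 with 10% heat-inactivated FBS, seeded at 37,500 cells/well (low passage). Held 1.5 h at 37 °C, 5% CO2, then treated with compound in DMSO (final ≤1%) for 24 h. NAD+ measured by NAD+/NADH-Glo luminescence. Three separate experiments per concentration.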
Target sequence in this assay (P43490 whole entry, looked up): as the sequence (P43490 whole entry) above

HT-22 [4] = experiment: Inhibition of oxidative stress in HT-22 cells assessed as fold reduction in […] induced ROS level at 40 uM measured after 18 to 24 hrs by MitoSOX red dye based flow cytometry analysis; assay type: functional, Mus musculus; conditions: time 18-24 hrs; procedure, shortened: as §1
HT-22 [5] = experiment: Inhibition of oxidative stress in HT-22 cells assessed as fold reduction in […] induced ROS level at 0.3 uM measured after 18 to 24 hrs by MitoSOX red dye based flow cytometry analysis; assay type: functional, Mus musculus; conditions: time 18-24 hrs; procedure, shortened: as §1
HT-22 [6] = experiment: Inhibition of oxidative stress in HT-22 cells assessed as reduction in […] induced ROS level at 20 to 40 uM measured after 18 to 24 hrs by MitoSOX red dye based flow cytometry analysis; assay type: functional, cell-based; conditions: Mus musculus, dose 20-40 µM, time 18-24 hrs
Procedure, shortened: (§2)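 HT22 mouse hippocampal neuronal cells (passage 12-50) seeded at 3,000-5,000 cells/well on poly D-lysine-coated wells and incubated overnight. Cells pretreated with compound (DMSO stocks, matched vehicle) for 18-24 h, then exposed to glutamate or mouse TNFα for 18-24 h. Stained in PBS with 1 μM calcein-AM, 5 μM MitoSOX and 10 μg/mL Hoechst for 30-45 min. Imaging cytometry; MitoSOX mean intensity expressed as fold over vehicle. At least three experiments, each with at least triplicate wells.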

HT-22 [7] = experiment: Inhibition of oxidative stress in HT-22 cells assessed as fold reduction in […] induced ROS level at 5.0 uM measured after 18 to 24 hrs by MitoSOX red dye based flow cytometry analysis; assay type: functional, Mus musculus; conditions: time 18-24 hrs; procedure, shortened: as §1
HT-22 [8] = experiment: Neuroprotective activity against glutamate induced excitotoxicity in HT-22 cells assessed as decrease in ROS activity measured after 18 to 24 hrs MitoSOX red dye based flow cytometry analysis; assay type: functional, cell-based; conditions: Mus musculus, dose 1.25-40 µM, time 18-24 hrs; procedure, shortened: as §2
HT-22 [9] = experiment: Neuroprotective activity against glutamate induced excitotoxicity in HT-22 cells assessed as decrease in ROS activity at 20 to 40 uM measured after 18 to 24 hrs by MitoSOX red dye based flow cytometry analysis; assay type: functional, cell-based; conditions: Mus musculus, dose 20-40 µM, time 18-24 hrs; procedure, shortened: as §2

In the case of `CC(C)C1(CCN(Cc2ccc(OC(F)(F)F)cc2)C(=O)c2ccco2)CCOC(C)(C)C1` (stereo not given), the EC50 [1] is reported as “Not Active”.
With `COc1ccc(CN(CCC2(C(C)C)CCOC(C)(C)C2)C(=O)c2ccco2)c(C(F)(F)F)c1` (stereo not given) the EC50 [1] was “Not Active”.
Work on `COc1ccc(CN(CCC2(C(C)C)CCOC(C)(C)C2)C(=O)c2ccc(Br)s2)cc1` (stereo not given) yielded an EC50 ([1]; read-out: EC50) of 12.8 µM.
In the case of `COc1ccc(CN(CCC2(C(C)C)CCOC(C)(C)C2)C(=O)c2cnc[nH]2)cc1` (stereo not given), the EC50 [1] is reported as > 8 µM.
`COc1ccc(CNCCC2CCOCC2)cc1` was tested, and the EC50 [1] was “Not Active”.
`COc1ccc(CN(CCC2(C(C)C)CCOC(C)(C)C2)C(=O)c2ccco2)cc1` (stereo not given) was tested, and the “fold change (FC)” value (HT-22 [2]) was 1.425, the Activity [3] was 18% and the “fold change (FC)” value (HT-22 [4]) was 1.133. The “fold change (FC)” value (HT-22 [5]) was 1.434.
`CC(C)C1(CCN(Cc2ccc(N(C)C)cc2)C(=O)c2ccco2)CCOC(C)(C)C1` (stereo not given) was tested, and the “fold change (FC)” value (HT-22 [2]) was 1.247, the Activity ([3]; filed as positive allosteric modulator) was 88% and the inhibition (HT-22 [6]) was “Active”. The “fold change (FC)” value (HT-22 [7]) was 1.287, the EC50 ([1]; read-out: EC50) was 3.29 µM and the Activity (HT-22 [8]) was “Dose-Dependent Effect”. For the same compound, the Activity (HT-22 [9]) was “Active”.
For `COc1ccc(CN(CCC2(C(C)C)CCOC(C)(C)C2)C(=O)c2cncnc2)cc1` (stereo not given), the EC50 [1] was “Not Active”.
In the case of `COc1ccc(CNC(=O)c2ccco2)cc1`, the EC50 [1] is reported as “Not Active”.
For `O=C(NCc1ccncc1)Nc1ccc(S(=O)(=O)N2CC3CCC(C2)O3)cc1`, the “fold change (FC)” value (HT-22 [7]) was 1.348 and the “fold change (FC)” value (HT-22 [5]) was 1.26.
